HKDC1 inh: inhibitors of human hexokinase HKDC1; Q2TB90; recombinant HKDC1, G6PDH/diaphorase resazurin coupled fluorescence; inhibition, % at 20 µM; 340,000 tested, 0.16% active; AID 493160;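 active = inhibition above about 35% when tested at 20 µM, limit read from the data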
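Test system: Recombinant HKDC1 (HK5) hexokinase enzyme, produced in-house | Input: HKDC1 at 5 µg/mL | Buffer or medium: Tris pH 8.0 buffer with MgCl2, Tween-20, BSA, BME | Schedule: 90 min reaction incubation at room temperature, dark | Technique: Resazurin-to-resorufin fluorescence via G6PDH and diaphorase coupling, 525/613 nm | Controls: DMSO wells with and without enzyme mix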
ATG4B inhibitor: blocks human ATG4B protease cleavage of LC3 substrate. Q9Y4P1. ATG4B cleavage of LC3-PLA2, NBD-HPC fluorescence, 1 h. inhibition, % at 8.33 µM. 340,000 tested, 0.51% active. AID 504462; in the data active = inhibition above about 40%
PfG6PD inh: PfG6PD (Plasmodium falciparum) enzyme inhibition. inhibition, % at 20 µM. PfGluPho enzyme, NADPH resazurin-diaphorase fluorescence. 350,000 tested, 0.78% active. AID 504690;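 active = inhibition reaching at least a set limit at 20 µM in the primary screen, cut at about 59% in these data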
PKA-R1A activ: PKA-R1A complex activation. PKA-R1A dissociation, Cy5-IP20 fluorescence polarization; scaled: DMSO 0%, 113 µM cGMP 100%. 340,000 tested, 0.083% active. AID 504707. P00514+P68181. activation, % at 11.4 µM;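 active = percent activation above the mean of all tested compounds plus 3 SD, cut at about 19% in these data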;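 note: higher means more PKAc released from R1A so a rise in polarization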
PKA-R2B activ: PKA-R2B complex activation. activation, % at 11.4 µM. 340,000 tested, 0.079% active. PKA-R2B holoenzyme dissociation, Cy5-IP20 fluorescence polarization; R2B truncated from residue 108, S112A mutant; 0% DMSO only, 100% 113 µM cGMP. AID 504700;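 active = activation above a cutoff set at the mean over all compounds plus 3 SD, cut at about 18% in these data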;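 note: higher means more holoenzyme dissociation and a rise in polarization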
T cell HTS: T cell immune modulation candidate; 2C CD8+ T cell-vesicle binding, flow cytometry; active compounds read low; response (vesicle binding), % at 7 µM; 330,000 tested, 0.068% active; AID 2052;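 active = response, share of CD8 T cells binding vesicles, and their 90th percentile fluorescence all below set limits, cut at about 80% in these data, passing the limit was not always enough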;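 note: values below 100% mean blocked vesicle binding to the CD8+ T cells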
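Assay system: 2C TCR transgenic mouse naive CD8+ T cells, MACS-purified | Read-out: CD8+ gate FL2 mean fluorescence as % of same-row positive control | Signal: High-throughput flow cytometry with anti-B7-1 and anti-CD8 staining | Timing: Binding step 1.5 h, 37 °C, antibody labelling 20 min, ice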
ATG4B conf: ATG4B (human) inhibition, single-dose confirmed. inhibition, % at 8.33 µM. shares compounds with ATG4B inhibitor. 320 tested, 92% active. ATG4B protease fluorescent substrate cleavage assay; in the data active = inhibition above about 39%
PLA2 ctr: counter-screen for ATG4B inhibitors: human phospholipase A2; shares compounds with ATG4B inhibitor; purified PLA2, NBD-C6-HPC fluorescence, 45 min; inhibition, % at 8.33 µM; 1,600 tested, 66% active; AID 588402; in the data active = inhibition above about 50%
A number is an active result. Shown are actives, neighbours in structure and some others; about 1.6% of the full set was active somewhere.

Nc1c2c(nc3sc4c(c13)CCCCC4)CCCCC2 was read as HKDC1 inh inactive, ATG4B inhibitor inactive, PfG6PD inh inactive, PKA-R1A activ inactive, PKA-R2B activ inactive and T cell HTS inactive.
For O=[N+]([O-])c1ccc(COc2ccc(CN3CCOCC3)cc2)cc1 the results were HKDC1 inh inactive, ATG4B inhibitor inactive, PfG6PD inh inactive, PKA-R1A activ inactive and PKA-R2B activ inactive.
COc1ccc(C(=O)Nc2nnc(S(=O)(=O)N3CCCCCC3)s2)cc1OC was read as HKDC1 inh inactive, ATG4B inhibitor inactive, PfG6PD inh inactive, PKA-R1A activ inactive, PKA-R2B activ inactive and T cell HTS inactive.
CC(/C=C1\SC(=S)N(NS(=O)(=O)c2ccccc2)C1=O)=C\c1ccccc1 was read as HKDC1 inh inactive, ATG4B inhibitor 49.4, PfG6PD inh inactive, PKA-R1A activ inactive, PKA-R2B activ inactive, T cell HTS inactive, ATG4B conf 58.8 and PLA2 ctr inactive.
Cc1ccc(NC(=S)Nc2ccc(Cl)c(Cl)c2)c(OC(F)F)c1 was read as HKDC1 inh inactive, ATG4B inhibitor 53, PfG6PD inh inactive, PKA-R1A activ inactive, PKA-R2B activ inactive, T cell HTS inactive and PLA2 ctr 61.
Screening CCOC(=O)N/N=C/c1cn(CCCOc2ccccc2)c2ccccc12 returned HKDC1 inh inactive, ATG4B inhibitor inactive, PfG6PD inh inactive, PKA-R1A activ inactive, PKA-R2B activ inactive and T cell HTS inactive.
`NS(=O)(=O)c1cccc(NC(=O)c2cc3ccccc3o2)c1` gave HKDC1 inh inactive, ATG4B inhibitor inactive, PfG6PD inh inactive, PKA-R1A activ inactive, PKA-R2B activ inactive and T cell HTS inactive.
`COCc1cc(C)nc2sc(C(=O)Nc3ccccc3F)c(N)c12` gave HKDC1 inh inactive, ATG4B inhibitor inactive, PfG6PD inh inactive, PKA-R1A activ inactive, PKA-R2B activ inactive and T cell HTS inactive.
For C/C(=N\NC(=O)Cc1csc(N2CCOCC2)n1)c1ccccc1 the results were HKDC1 inh inactive, ATG4B inhibitor inactive, PfG6PD inh inactive, PKA-R1A activ inactive, PKA-R2B activ inactive and T cell HTS inactive.
O=S(=O)(Nc1c(S(=O)(=O)c2ccccc2)c2nc3ccccc3nc2n1C1CCCCC1)c1ccccc1 was read as HKDC1 inh inactive, ATG4B inhibitor 44.6, PfG6PD inh inactive, PKA-R1A activ inactive, PKA-R2B activ inactive, T cell HTS inactive and PLA2 ctr 50.1.
`COc1cc(-c2nnc(SCc3c(F)cccc3Cl)o2)cc(OC)c1OC` gave HKDC1 inh inactive, ATG4B inhibitor 41.8, PfG6PD inh inactive, PKA-R1A activ inactive, PKA-R2B activ inactive, T cell HTS inactive and PLA2 ctr 57.3.
CCc1ccc(/C=C(\C#N)C(=O)NC2CCS(=O)(=O)C2)cc1 (stereo not drawn) was read as HKDC1 inh inactive, ATG4B inhibitor inactive, PfG6PD inh inactive, PKA-R1A activ inactive, PKA-R2B activ inactive and T cell HTS inactive.
`Clc1cccc(Cl)c1CSc1nnc(-c2sccc2-n2cccc2)o1` gave HKDC1 inh inactive, ATG4B inhibitor 53.0, PfG6PD inh inactive, PKA-R1A activ inactive, PKA-R2B activ inactive, T cell HTS inactive and PLA2 ctr 64.8.
Screening Fc1ccc(NC(=S)Nc2ccccc2OC(F)F)cc1Cl returned HKDC1 inh inactive, ATG4B inhibitor 48, PfG6PD inh inactive, PKA-R1A activ inactive, PKA-R2B activ inactive, T cell HTS inactive and PLA2 ctr 59.
